For data set [1], the system named is Human immunodeficiency virus 1. Description: Antiviral activity against HIV1 with reverse transcriptase K103N mutation in MT4 cells assessed as inhibition of viral induced cytopathic effect by MTT method. Particulars: Human immunodeficiency virus 1, MT4. Format: functional, organism-based. Put shortly:
(§1)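 MT-4 cells infected with the HIV-1 NNRTI-resistant mutant strain. Viable cells scored at day 5 post-infection by the MTT tetrazolium colorimetric method. […] Values are means ± SD from at least two experiments.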

The test system of data set [2] is Human immunodeficiency virus 1. Briefly: Antiviral activity against HIV1 with reverse transcriptase Y181C mutation in MT4 cells assessed as inhibition of viral induced cytopathic effect by MTT method. Format: functional, organism-based. Conditions: Human immunodeficiency virus 1, MT4. Put shortly: as §1
On the technique in general: Cytopathic effects are the visible damage that an infection or toxin causes in cultured cells.

Data set [3] deals with Human immunodeficiency virus 1. Description: Antiviral activity against HIV1 with reverse transcriptase Y188L mutation in MT4 cells assessed as inhibition of viral induced cytopathic effect by MTT method. Particulars: Human immunodeficiency virus 1, MT4. Format: functional, organism-based. Put shortly:
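MT-4 cells infected with the HIV-1 NNRTI-resistant mutant strain. Viable cells scored at day 5 post-infection by the MTT tetrazolium colorimetric method. Values are means ± SD from at least two experiments.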

Data set [4] can be described thus: Cytotoxicity against MT4 cells after 4 days by MTT method. Format: cell-based. Conditions: human. In a few lines:
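Mock-infected (noninfected) MT-4 cells, run in parallel with the antiviral test. Viable cells read by the MTT tetrazolium colorimetric method. […] Means ± SD from at least two experiments. The top concentration was limited where compounds precipitated in the culture medium.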
Background: Tetrazolium assays rely on reduction of a dye to a coloured formazan, in cell work by metabolically active cells.

The nature of data set [5]: Selectivity index, ratio of CC50 for MT4 cells to EC50 for HIV1 NL43 infected MT4 cells. The class given is functional.
The subject of data set [6] is Human immunodeficiency virus 1. Briefly: Antiviral activity against HIV1 with reverse transcriptase IRLL98 mutation in MT4 cells assessed as inhibition of viral induced cytopathic effect by MTT method. The class given is functional, organism-based. Conditions: Human immunodeficiency virus 1, MT4.
The nature of data set [7]: Resistance index, Ratio of EC50 for drug-resistant HIV1 with RT K103N mutation in MT4 cells to EC50 for HIV1 NL43 in MT4 cells.
Data set [8] is described as follows: Resistance index, Ratio of EC50 for drug-resistant HIV1 with RT Y181C mutation in MT4 cells to EC50 for HIV1 NL43 in MT4 cells.
Data set [9] is described as follows: Resistance index, Ratio of EC50 for drug-resistant HIV1 with RT Y188L mutation in MT4 cells to EC50 for HIV1 NL43 in MT4 cells.
The nature of data set [10]: Resistance index, Ratio of EC50 for drug-resistant HIV1 with RT IRLL98 mutation in MT4 cells to EC50 for HIV1 NL43 in MT4 cells.
Data set [11] has as its system Human immunodeficiency virus 1. Briefly: Antiviral activity against HIV1 NL43 in MT4 cells assessed as inhibition of viral induced cytopathic effect after 5 days by MTT method. Conditions: Human immunodeficiency virus 1, NL43, MT4, 120 h.

Turning to `CCN(C)c1nc(Cc2c(F)cccc2F)c(C)c(=O)[nH]1`, the EC50 in data set [1] is 4600 nM; in [2], 710 nM; in data set [3], 8000 nM; in data set [6], 420 nM; in [11], 18 nM. In data set [4], the CC50 at 96 h was over 85000 nM. Moreover, the “Ratio CC50/EC50” value in [5] was over 4722. Further, the “Ratio EC50” value in [7] came to 256; in [8], 39; in data set [9], 444; in data set [10], 23.

For `Cc1c(C(C)c2c(F)cccc2F)nc(N2CCCC(C)C2)[nH]c1=O` (stereo not given), the concentration for a half-maximal effect (EC50) in data set [1] was 193 nM; in data set [2] it was 14 nM; in data set [3], 120 nM; in [6], 200 nM; in data set [11], 3 nM. In data set [4], this compound had a CC50 at 96 h of over 72000 nM. The “Ratio CC50/EC50” value in [5] is over 24000. Besides, the “Ratio EC50” value turned out to be 64 in data set [7], 5 in data set [8], 40 in [9] and 67 in data set [10].

In the case of `Cc1c(Cc2c(F)cccc2F)nc(N(C)C(C)C)[nH]c1=O`, the half-maximal effective concentration (EC50) in data set [1] worked out at 1200 nM; in [2] it was 30 nM; in data set [3] it was 2300 nM; in [6], 80 nM; in [11] it was 2 nM. The compound also registered a CC50 at 96 h in data set [4] of 79000 nM. For the same compound, the “Ratio CC50/EC50” value in data set [5] stood at 39500. The “Ratio EC50” value in data set [7] is 600; in [8], 15; in data set [9], 1150; in data set [10], 40.

With `Cc1c(C(C)c2c(F)cccc2F)nc(N2CCC(C)CC2)[nH]c1=O` (stereo not given), the EC50 in data set [1] worked out at 322 nM; in data set [2], 10 nM; in data set [3], 220 nM; in [6] it was 300 nM; in data set [11], 2 nM. Moreover, in data set [4], half-maximal cytotoxicity (CC50 at 96 h) was put at 54000 nM. Moreover, the “Ratio CC50/EC50” value in [5] is recorded as 27000. Further, the “Ratio EC50” value in data set [7] stood at 161; in data set [8], 5; in data set [9], 110; in data set [10], 150.

Turning to `Cc1c(Cc2c(F)cccc2F)nc(N(C)C2CCCCC2)[nH]c1=O`, the EC50 in data set [1] is 4400 nM; in [2] it was 140 nM; in data set [3], 6200 nM; in [6], 2000 nM; in data set [11] it was 9 nM. The CC50 at 96 h in data set [4] was over 72000 nM. Also, in data set [5], the “Ratio CC50/EC50” value is on record as over 8000. The “Ratio EC50” value is 489 in [7], 16 in [8], 689 in [9] and 222 in data set [10].

As a reminder, the EC50 is the midpoint of the concentration-response curve. In general, CC50 refers to the concentration that lowers cell viability or growth by half. Higher therefore signals lower toxicity to the cells.

The values above are taken from ChEMBL document CHEMBL1137561 (J Med Chem, 2007).
